How the values were obtained:
Assay type in all cases: functional
Conditions in all cases: read-out: ED50 (the source's name)
[1] = tested on: A549; test: Cytotoxicity against human A549 cells by SRB assay
In short: (§1)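 Sulforhodamine B (SRB) bioassay on cultured human cancer lines: A549 (non-small cell lung carcinoma), SK-OV-3 (ovary malignant ascites), SK-MEL-2 (skin melanoma) and HCT (colon adenocarcinoma). Cytotoxicity is reported as ED₅₀ in µM.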

[2] = tested on: SK-OV-3; test: Cytotoxicity against human SKOV3 cells by SRB assay; in short: as §1
[3] = tested on: HCT-15; test: Cytotoxicity against human HCT15 cells by SRB assay; in short: as §1
[4] = tested on: SK-MEL-2; test: Cytotoxicity against human SK-MEL-2 cells by SRB assay; in short: as §1

| SMILES | EC50 [1] [µM] | EC50 [2] [µM] | EC50 [3] [µM] | EC50 [4] [µM] |
| --- | --- | --- | --- | --- |
| C=C1[C@@H]2[C@H]3OC(=O)[C@@H](CN4CCC[C@H]4C(=O)O)[C@@H]3[C@@H](OC(=O)C(C)(O)CO)CC(=C)[C@@H]2C[C@@H]1O (stereo not given in full) [PULCHELLAMINE C] | 27.6 | 11.8 | 18.3 | 5.73 |
| C=C(CO)C(=O)O[C@H]1CC(=C)[C@@H]2C[C@H](O)C(=C)[C@@H]2[C@H]2OC(=O)C(=C)[C@@H]21 [CYNAROPICRIN] | 24.5 | 7.42 | 12.1 | 4.07 |
| C=C1C(=O)O[C@@H]2[C@H]3C(=C)[C@@H](O)C[C@H]3C(=C)C[C@H](O)[C@@H]12 [DESACYLCYNAROPICRIN] | 25.7 | 11.3 | 11.3 | 9.74 |
| C=C1[C@@H]2[C@H]3OC(=O)[C@@H](CN[C@H](C(=O)O)C(C)C)[C@@H]3[C@@H](O)CC(=C)[C@@H]2C[C@@H]1O [PULCHELLAMINE E] | > 30 | > 30 | > 30 | > 30 |
| C=C1[C@@H]2[C@H]3OC(=O)[C@H](C)[C@@H]3[C@@H](O[C@@H]3O[C@H](CO)[C@@H](O)[C@H](O)[C@H]3O)CC(=C)[C@@H]2C[C@@H]1O | > 30 | > 30 | > 30 | > 30 |
| C=C1[C@@H]2[C@H]3OC(=O)[C@@H](CNCCCC(=O)O)[C@@H]3[C@@H](O)CC(=C)[C@@H]2C[C@@H]1O [PULCHELLAMINE B] | > 30 | > 30 | > 30 | > 30 |
| C=C1C(=O)O[C@@H]2[C@H]3C(=C)[C@H](O)C[C@H]3C(=C)C[C@H](OC(=O)C(C)(O)CO)[C@@H]12 (stereo not given in full) | > 30 | 18 | 28.8 | 10.5 |
| C=C1[C@@H]2[C@H]3OC(=O)[C@@H](CN[C@@H](CC(N)=O)C(=O)O)[C@@H]3[C@@H](O)CC(=C)[C@@H]2C[C@@H]1O [PULCHELLAMINE A] | > 30 | > 30 | > 30 | > 30 |
| C=C1[C@@H]2[C@H]3OC(=O)[C@@H](CN[C@H](C(=O)O)[C@H](C)CC)[C@@H]3[C@@H](O)CC(=C)[C@@H]2C[C@@H]1O [PULCHELLAMINE G] | > 30 | > 30 | > 30 | > 30 |
| C=C1[C@@H]2[C@H]3OC(=O)[C@H](C)[C@@H]3[C@@H](O)CC(=C)[C@@H]2C[C@@H]1O | > 30 | > 30 | > 30 | > 30 |
| COc1cccc2c1C(=O)c1c(O)c3c(c(O)c1C2=O)C[C@@](O)(C(=O)CO)C[C@@H]3O[C@H]1C[C@H](N)[C@H](O)[C@H](C)O1 [DOXORUBICIN] | 0.007 | 0.056 | 0.164 | 0.117 |
| C=C1C(=O)O[C@@H]2[C@H]3C(=C)[C@@H](O)C[C@H]3C(=C)C[C@H](OC(=O)CC(C)(C)O)[C@@H]12 | > 30 | 12.4 | 14.2 | 6.78 |
| C=C1[C@@H]2[C@H]3OC(=O)[C@H](C)[C@@H]3[C@@H](OC(=O)C(C)(O)CO)CC(=C)[C@@H]2C[C@@H]1O (stereo not given in full) | > 30 | > 30 | > 30 | > 30 |
| C=C1[C@@H]2[C@H]3OC(=O)[C@@H](CN[C@@H](Cc4c[nH]c5ccccc45)C(=O)O)[C@@H]3[C@@H](O)CC(=C)[C@@H]2C[C@@H]1O [PULCHELLAMINE F] | > 30 | 24.2 | > 30 | 18.6 |
| C=C1[C@@H]2[C@H]3OC(=O)[C@@H](CN[C@@H](Cc4ccccc4)C(=O)O)[C@@H]3[C@@H](O)CC(=C)[C@@H]2C[C@@H]1O [PULCHELLAMINES D] | > 30 | > 30 | > 30 | > 30 |

Reference: ChEMBL document CHEMBL1149862, “Guaiane sesquiterpene lactones and amino acid-sesquiterpene lactone conjugates from the aerial parts of Saussurea pulchella” (2008)
